Experimental data taken from ChEMBL document CHEMBL4196163, “In Silico Identification of Piperidinyl-amine Derivatives as Novel Dual Binders of Oncogene c-myc/c-Kit G-quadruplexes” (ACS Med Chem Lett, 2018).
The source made the active and inactive calls. The rule behind the calls is not given here.

What was measured:
dsDNA = assay: Binding affinity to double stranded DNA (unknown origin) assessed as change in melting temperature at 20 uM by fluorescence assay; assay type: nucleic-acid assay
Quadruplex DNA [1] = assay: Binding affinity to 5'-Dabcyl/3'-FM labeled c-myc G-quadruplex DNA (unknown origin) assessed as change in melting temperature at 20 uM by fluorescence assay; assay type: nucleic-acid assay
Summary of the method: (§1)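 Fluorescence melting of end-labelled oligonucleotides matching the c-myc and c-Kit G4 sequences used in the virtual screen. Melting profiles were recorded with and without increasing ligand concentrations.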

Quadruplex DNA [2] = assay: Binding affinity to 5'-Dabcyl/3'-FM labeled c-Kit G-quadruplex DNA (unknown origin) assessed as change in melting temperature at 20 uM by fluorescence assay; assay type: nucleic-acid assay; summary of the method: as §1
HGC-27 = assay: Cytotoxicity against human HGC27 cells assessed as reduction in cell viability after 72 hrs by Alamar blue assay; assay type: functional, cell-based; conditions: for IC50: HGC-27, 72 h
Summary of the method: (§2)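 Cells were exposed to the compound for 72 h, and viability was read by Alamar Blue. IC50 values were taken from dose-response curves, with linear regression coefficients (R2) reported.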

[3] = (§3) Cytotoxicity against human HMC-1.2 cells assessed as reduction in cell viability after 72 hrs by Alamar blue assay; assay type: functional, cell-based; summary of the method: as §2
Homo sapiens = species on record: Homo sapiens; assay: as §3; assay type: functional, cell-based; summary of the method: as §2
Quadruplex DNA [4] = assay: Stabilization of c-Kit G-quadruplex DNA (unknown origin) by circular dichroism method; assay type: nucleic-acid assay
Quadruplex DNA [5] = assay: Stabilization of c-myc G-quadruplex DNA (unknown origin) by circular dichroism method; assay type: nucleic-acid assay
Quadruplex DNA [6] = assay: Stabilization of 5'-biotinylated c-Kit G-quadruplex DNA (unknown origin) by surface plasmon resonance assay; assay type: nucleic-acid assay

Activity (dsDNA) | ΔTm (Quadruplex DNA [1]) [°C] | ΔTm (Quadruplex DNA [2]) [°C] | Activity (Quadruplex DNA [4]) | Activity (Quadruplex DNA [5]) | Activity (Quadruplex DNA [6]) | ΔTm (dsDNA) [°C] | Kd (Quadruplex DNA [4]) [nM] | Compound | Activity (HGC-27) | IC50 (HGC-27) [nM] | IC50 [3] [nM] | Activity (Homo sapiens)
inactive | 0.1 | 0.3 | – | – | – | – | – | CC(C)CC(N)C(=O)NC1CCN(C(=O)Cn2ccc3ccncc32)CC1 (stereo not drawn) | – | – | – | –
inactive | 1.3 | 2.3 | Active | Active | Dose-dependent effect | – | – | Cc1ccc(COc2ccc(CNCC3CCNCC3)cc2)cc1 | Dose-dependent effect | 4220 | 4000 | Dose-dependent effect
– | 2 | 3 | Active | Active | – | 1.5 | – | Cc1cc(-c2ccc(CNCC3CCNCC3)o2)ccc1Br | Dose-dependent effect | 2550 | 2560 | Dose-dependent effect
inactive | 0.4 | 1.1 | – | – | – | – | – | CCn1cc(C(NC(=O)CCCN)c2ccc(F)cc2)c2ccncc21 (stereo not drawn) | – | – | – | –
inactive | 0.6 | 0.1 | – | – | – | – | – | CC(C)(N)C(=O)NC1CCN(C(=O)Cn2ccc3ccncc32)CC1 | – | – | – | –
inactive | 5.4 | 3.2 | – | Active | Dose-dependent effect | – | 18000 | CCOc1cc(CNCC2CCNCC2)ccc1OCc1ccc(Cl)cc1 | Dose-dependent effect | 2370 | 2560 | Dose-dependent effect
